Screens deposited in PubChem BioAssay by The Scripps Research Institute Molecular Screening Center.
Compounds with a hit are over-represented: about 2% of the library has one in this group of screens.
HTRA1 inh = HTRA1 serine protease inhibitors, primary screen, biochemical, fluorescence polarization, HTS. Q92743. recombinant HTRA1, FP-rhodamine activity-based probe. inhibition, % at 5.96 µM. 340,000 compounds, 0.5% hits. AID 504803, 2011; in the data active = inhibition above about 36%;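 also: 0% = enzyme with DMSO and 100% = wells lacking enzyme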
ABHD4 inh = ABHD4 inhibitors, primary screen, biochemical, fluorescence polarization, mouse; 370,000 compounds, 0.54% hits; purified mABHD4, FP-Rh probe fluorescence polarization; inhibition, % at 8.92 µM; AID 720543, 2013; (Lyso)-N-acylphosphatidylethanolamine lipase (Mus musculus), Q8VD66;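 active = inhibition exceeding the mean over every tested compound plus 3 SD, cut at about 30% in these data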;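 also: 0% = plate median of compound wells and 100% = S159A mutant with DMSO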
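System: mouse ABHD4 enzyme, wild type / Medium: HEPES pH 7.0, NaCl, Pluronic buffer / Reagent: FP-Rh activity-based fluorescent probe / Control set: S159A mutant high control, sample median low control / Detection: fluorescence polarization with parallel and perpendicular emission, 525/598 nm / Schedule: 45 min + 60 min at 25 °C / Compound dosing: 8.92 µM, single dose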
PAD4 inh = human PAD4 inhibitors, primary screen, biochemical, fluorescence polarization, 1536-well format | Protein-arginine deiminase type-4 (Homo sapiens), Q9UM07 | recombinant PAD4, RCA probe fluorescence polarization | inhibition, % at 6.36 µM | 330,000 compounds, 0.41% hits | AID 485272, 2010;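 active = percent inhibition above a cutoff equal to the mean of all tested compounds plus 3 SD, cut at about 15% in these data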;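 also: 0% = PAD4 with RCA probe and DMSO and 100% = probe without PAD4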
Target sequence (Q9UM07 whole entry, looked up): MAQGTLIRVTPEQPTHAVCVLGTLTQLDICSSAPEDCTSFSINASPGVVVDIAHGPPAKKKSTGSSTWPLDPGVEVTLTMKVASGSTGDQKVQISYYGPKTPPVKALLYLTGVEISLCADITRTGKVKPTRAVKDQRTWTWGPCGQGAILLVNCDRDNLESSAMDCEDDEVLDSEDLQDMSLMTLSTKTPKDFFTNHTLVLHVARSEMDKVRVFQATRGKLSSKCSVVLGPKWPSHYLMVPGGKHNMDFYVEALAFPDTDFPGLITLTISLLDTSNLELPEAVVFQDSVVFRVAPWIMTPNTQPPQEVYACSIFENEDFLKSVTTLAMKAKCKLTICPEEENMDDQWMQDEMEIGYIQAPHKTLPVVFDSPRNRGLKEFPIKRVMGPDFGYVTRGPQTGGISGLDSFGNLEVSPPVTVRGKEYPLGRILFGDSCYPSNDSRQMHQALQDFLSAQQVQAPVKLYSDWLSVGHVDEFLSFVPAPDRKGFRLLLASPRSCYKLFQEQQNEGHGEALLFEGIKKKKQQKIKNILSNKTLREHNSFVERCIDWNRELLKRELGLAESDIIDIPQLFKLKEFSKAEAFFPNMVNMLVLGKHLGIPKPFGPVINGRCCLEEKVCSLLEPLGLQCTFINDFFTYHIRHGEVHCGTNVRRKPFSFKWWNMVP
TDP2 absorb = human TDP2 enzyme inhibitors, primary screen, biochemical, epi absorbance, recombinant enzyme. T5PNP hydrolysis, p-nitrophenol absorbance 415 nm. 370,000 compounds, 0.34% hits. Tyrosyl-DNA phosphodiesterase 2 (Homo sapiens), O95551. inhibition, % at 12.8 µM. AID 720702, 2013;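 active = inhibition above the mean of all tested compounds plus 3 SD, set per campaign, cut at about 25% in these data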;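 also: 0% = DMSO with enzyme and 100% = buffer with substrate but no TDP2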
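Incubation: 2 h at 37 °C; Test system: recombinant human TDP2; Quantity: enzyme 120 nM; Read-out basis: percent inhibition; Medium: 50 mM Tris-HCl pH 7.5 with Mg2+, KCl, DTT, BSA; Repeats: single replicate; Compound: 12.8 µM single point, 1% DMSO; Signal: epi absorbance; Reagent: 5 mM T5PNP chromogenic substrate; Benchmarks: no-enzyme high, DMSO-plus-enzyme low.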
SIAE inh = human SIAE inhibitors, primary screen, biochemical, fluorescence polarization, FP-Rh probe, 1536-well HTS; Sialate O-acetylesterase (Homo sapiens), Q9HAT2; SIAE FP-Rh probe binding; inhibition, % at 9.66 µM; 370,000 compounds, 0.69% hits; AID 1053197, 2014;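 active = inhibition above a cutoff: mean of compounds within the control limits plus 3 SD of those, cut at about 17% in these data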;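 also: 0% = plate median of compound wells and 100% = probe without SIAE protein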
TCR-CD3 inh = inhibitors of human TCR-CD3 interaction, primary screen, biochemical, fluorescence, TAMRA-labeled TCR probe | inhibition, % at 9.4 µM | 360,000 compounds, 0.37% hits | T-cell receptor (TCR); in the data active = inhibition above about 19%;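 also: recombinant mutant TCR 2C K166C tagged with TAMRA read by polarization; 0% = receptor in buffer alone and 100% = receptor with positive control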
SIAE confirm = human SIAE inhibitors, retest, confirmation, biochemical, fluorescence polarization, FP-Rh probe, triplicate; shares compounds with SIAE inh; SIAE FP-Rh activity-based probe; inhibition, % at 9.66 µM; 2,300 compounds, 13% hits;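 active = mean inhibition of the replicates above the hit cutoff set in the primary screen, cut at about 17% in these data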;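 also: 0% = SIAE with DMSO and probe and 100% = probe without SIAE; inhibitors lower polarization as more probe stays unbound to SIAE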
* = called active by the depositor; . = not tested or not shown.

SMILES	HTRA1 inh	ABHD4 inh	PAD4 inh	TDP2 absorb	SIAE inh	TCR-CD3 inh	SIAE confirm
Cc1[nH]c2ccccc2c1/C=N/Nc1nc2ccccc2[nH]1	.	24.2	-6.4	-1.4	32.3*	-1.5	36.8*
Cc1ccc(S(C)(=O)=O)cc1C(=O)Nc1ccc(S(=O)(=O)Nc2nccs2)cc1	4.1	24.2	1.6	3.3	23.9*	-2.9	0.9
CCn1c(-c2ccccn2)nc2cc(S(=O)(=O)N(C)C)ccc21	3.8	7.3	-3.5	11.2	0.6	10.3	.
CN(C)c1ccc(NC(=O)c2sc(SCC(=O)Nc3ccc(Br)cc3)nc2N)cc1	0.5	-7.5	1.6	-1.9	5.7	-2.1	.
COc1cccc(-c2cc(CNC(=O)[C@H]3O[C@@H](n4ccc(=O)[nH]c4=O)[C@H](O)[C@@H]3O)no2)c1	.	5.5	.	7.8	74.7*	6.9	68.0*
CC(=O)c1ccccc1NC(=O)COC(=O)CCCN1C(=O)c2cccc3cccc(c23)C1=O	-3.3	-0.5	-5.6	-18.0	18.6*	6.0	2.7
O=C(NC1CCCC1)c1ccc2nc[nH]c2c1	4.4	2.5	-4.5	4.4	4.5	3.9	.
COc1ccc(/C=N/Nc2nc3ccccc3[nH]2)c(OC)c1OC	9.8	7.9	-3.2	7.0	21.1*	-0.1	4.4
O=C(Cn1nc(-c2ccccc2)c2ccccc2c1=O)Nc1ccc(F)cc1	-2.5	-3.8	5.9	-9.1	-4.2	-3.0	.
COC(=O)c1ccccc1S(=O)(=O)NC(=O)[C@H]1O[C@@H](n2ccc(=O)[nH]c2=O)[C@H](O)[C@@H]1O	.	-5.1	.	-1.6	73.9*	8.8	73.3*
Cn1c(NN)nc2sc3c(c2c1=O)CC(C)(C)OC3	13.5	-1.2	-1.6	-9.7	8.2	2.2	.
Cc1ccc(OCc2cc(C(=O)N(C)CCc3nc4ccccc4[nH]3)no2)cc1C	-10.8	-1.5	.	5.1	6.9	5.6	.
Cc1ccc(C(=O)NCCC(=O)N2CCCC2)cc1	-3.5	4.9	-5.7	5.8	4.4	-2.8	.
Cc1ccc(CNC(=O)c2cc(=O)c3ccc(C)cc3o2)cc1	-23.1	6.1	-7.9	3.6	2.7	-6.3	.
NC(=O)CC(NC(=O)Cc1ccc(Cl)cc1)c1ccc(NC2CCCCC2)c([N+](=O)[O-])c1 (centres undefined)	-2.4	-1.9	-6.2	-5.5	20.0*	-4.3	-7.8
Cc1ccc(S(=O)(=O)NC(=O)c2cc(C)n(C3CC3)c2C)cc1	2.8	11.6	3.6	-4.1	23.9*	4.3	4.9
CCOC(=O)N1CCN(C(=O)COc2cccc3c2CCN(CC)C3=O)CC1	-3.2	1.6	-1.3	5.0	19.8*	-3.5	-1.4
COc1ccc(OC)c(/C=N\Nc2nccs2)c1	4.0	7.1	-0.1	2.7	18.2*	1.5	2.5
CC(=O)N1CCN(S(=O)(=O)c2cccc(C(=O)NC3CC3)c2)CC1	2.8	5.2	-1.3	3.6	3.3	4.1	.
COc1ccccc1CNc1nc(NC(C)C)nc2cc(-c3ccccc3)sc12	.	22.4	.	3.8	22.2*	1.8	27.9*
CCCC1CCC2(CC1)CCC2OC(=S)Nc1ccc(I)cc1 (centres undefined)	.	-5.7	.	6.2	-1.0	.	.
COCCNc1nc(NCCOC)c2sc(-c3ccccc3)cc2n1	.	-5.5	.	4.1	2.6	-8.7	.
CCOc1ncccc1C(=O)N1CCN(S(=O)(=O)c2ccc3c(c2)OCCO3)CC1	0.8	-1.6	0.3	-4.3	21.9*	8.0	-2.9
O=C(O)C1(c2ccccc2)CCN(S(=O)(=O)c2ccc(F)c(F)c2)CC1	-0.6	5.7	-2.0	5.5	19.7*	-4.5	4.4
O=c1c2ccccc2nc2ccc(NCc3cccs3)nn12	2.4	5.0	-2.3	1.2	1.3	-3.1	.
SMILES	HTRA1 inh	ABHD4 inh	PAD4 inh	TDP2 absorb	SIAE inh	TCR-CD3 inh	SIAE confirm
COCCN(CCOC)Cc1cc(=O)oc2cc(OC)ccc12	.	-1.5	.	10.0	7.2	0.0	.
Cc1ccccc1C(=O)Nc1ccnn1C1CCN(C(C)Cc2ccccc2F)CC1 (centres undefined)	-6.5	-6.5	4.4	-8.7	0.6	2.4	.
O=C(CSc1nc(=O)n(CCCN2CCOCC2)c2c1CCC2)Nc1ccc([N+](=O)[O-])cc1	8.2	6.4	-2.4	3.8	17.7*	-4.8	1.2
c1ccc(-c2nnc3n2-c2ccccc2SC3)cc1	2.8	0.1	-2.0	-7.9	0.3	5.2	.
COc1ccc([C@H]2CC(=O)C[C@@H](CCn3cc(-c4ccccc4)nn3)O2)cc1	.	4.4	.	-4.5	0.2	6.5	.
COc1ccc2ccccc2c1/C=N/NC(=O)c1cccc(Br)c1	-42.3	-2.8	-7.1	2.9	-11.5	-3.5	.
COc1ccc(N2CCN(CCCNC(=O)C3CCC(CNc4nc(=S)[nH]c5ccccc45)CC3)CC2)cc1 (centres undefined)	5.4	3.9	2.2	0.1	5.2	-12.8	.
Nc1ncnc2c1ncn2[C@@H]1O[C@H](C(=O)N2CCC[C@@H]2C(=O)OCc2ccccc2)[C@@H](O)[C@H]1O	.	-6.3	.	0.4	28.0*	11.5	19.4*
COc1cccc(CNc2nc3cc(-c4ccccc4C)sc3c(=O)n2C)c1	.	-46.2	.	0.7	-30.8	-0.5	.
Oc1ccc(O)c(Cc2nc3ccccc3[nH]2)c1	6.8	11.4	-3.1	2.5	18.6*	-0.2	2.9
O=c1c(-c2ccc(O)cc2)coc2cc(O)cc(O)c12	-2.2	1.9	-3.6	4.1	-5.9	-8.1	.
Cc1[nH]c2ccccc2c1/C=N/NC(=O)c1cccc(S(=O)(=O)Nc2ccccc2Cl)c1	5.5	21.3	-7.7	-1.2	36.9*	-4.7	10.5
COc1ncccc1-c1cnc2cccnn12	.	4.0	.	-3.8	3.3	-6.2	.
COc1cccc(NC(=S)NN=C2CCC(C(C)(C)C)CC2)c1 (centres undefined)	-11.4	3.0	-4.4	1.5	18.9*	0.5	2.0
O=C(c1cccc(S(=O)(=O)N2CCCCCC2)c1)N1CCN(c2ccccc2)CC1	-1.2	-0.6	0.9	-7.6	17.1*	10.2	-0.9
O=C(NC(=S)N(Cc1ccccc1)Cc1ccccc1)c1ccccc1F	-12.2	2.5	1.4	9.6	78.7*	-4.1	-1.8
COCCCNC(=O)c1ccc2c3c(onc13)-c1ccccc1C2=O	6.0	.	-15.9	.	.	.	.
O=C(Cc1csc(NC(=O)c2ccc(F)cc2)n1)NO	14.3	1.9	3.6	-0.6	24.3*	3.7	17.0
COC(=O)C1C(=O)c2c(n[nH]c2C)CC1(C)C (centres undefined)	6.8	-1.3	1.0	0.6	18.6*	3.6	0.8
